The record followed here is the RNAGym collection of RNA variant scans (doi:10.1101/gad.245936.114).

Fewer inactive variants are shown than the library holds.

B1: tRNA (parent)
chain: CUCUCGGUAGCCAAGUUGGUUUAAGGCGCAAGACUUUAAUUUAUCACUACGAAAUCUUGAGAUCGGGCGUUCGACUCGCCCCCGGGAGAUUUUUUCCUCGAGCAA

Variants of B1 are the subject of this series. Kind of series: nonsense suppression (GFP-seq) (ratio to wild type); higher = more function; SUP4oc tRNA, yeast GFP reporter sort-seq. Put shortly:
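Each variant's nonsense suppression (GFPSEQ) is a cell-share-weighted bin median GFP/RFP relative to the unmutated parent tRNA. Yeast with genome-integrated tRNA variants from a ~3% random-mutation library, a galactose-driven GFP ochre reporter and RFP were grown in raffinose/galactose medium with 80 mg/L adenine, then sorted into GFP/RFP bins for Illumina sequencing. Variants needed ≥100 reads and ≥30 cells.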
As to AUCUCGGUAGCGAAGUUGGUUUAAGGCGCAAGACUUUAAUUUAUCACUACGAAAUCUAGAGAUCGGGCGUUCGACUCGCCCCCGGGAGAUUUUUUCCUCGAGCAA [C1A C12G U58A], the nonsense suppression is ≤ 0.026.

As for AUCUCGGUAGCCAAGUUCGUUUAAGGCGCAAGACUUUAAUUUAUCACUACGAAAUCUUGAGAUCGGGCGUUCGACUCGCCCCCGGGAGAUUUUUUCCUCGAGCAA [C1A G18C], the nonsense suppression is ≤ 0.026. Consider AGCUCGGUAGCCAAGUUGAUUUAAGGCGCAACACUUUAAUUUAUCACUACGAAAUCUUGAGAUCGGGCGUUCGACUCGCCCCCGGGAGGUUUUUUCCUCGAGCAA [C1A U2G G19A G32C A89G], for which the nonsense suppression is ≤ 0.026.

On to AUCUCGGUAGCCAAGUUGGUUUAAGGCGCAAGACGUUAAUUUAUCACUACGAAAUCUUGAGAUCGGGCGUUCGACUCGCCCCCGGGAGAUUUUUUCCUCGAGCAA [C1A U35G], for which the nonsense suppression is ≤ 0.026. Take AUCUCGGUAGCCAAGUUGGUUUAAGGCGCAAGACUUUAAUUUAUCACUACGAAAUCUUGAGAUCGGGCGUCCGACUGGCCCCCGGGAGAUUUUUUCCUCGAGCAA [C1A U71C C77G]: the nonsense suppression is ≤ 0.026. The figure for AUCUCGGUAGCCAAGUUGGUUUAAGGCGCAAGACUUUAAUUUAUCACUACGAAAUCUUGAGAUCGGGCGUUCGACUCGCCGCCGGGAGAUUUUUUCCUCGAGCAA [C1A C81G] is ≤ 0.026; for AUCUCGGUAGCCAAGUUGGUUUAAGGCGCAAGACUUUAAUUUAUCACUACGAAAUCUUGAGAUCGGGCGUUCGACUCGCCUCCGGGAGAUUUUUUCCUCGAGCAA [C1A C81U] it is 0.045; for AUCUUGGUAGCCAAGUAGGUUUAAGGCGCAAGACUUUAAUUUAUCACUACGAAAACUUGAGAUCGGGCGUUCGACUCGCCCCCGGGAGAUUUUUUCCUCGAGCAA [C1A C5U U17A U55A] it is ≤ 0.026. The figure for GUCUCGGUAGCCAUGUUGGUUUAAGGCGCAAGACUUUAAUUUAUCACUACGAAAUCUUGAGAUCGGGCGUUCGACUUGCCCCCGGGAGAUUUUUUCCUCGAGCAA [C1G A14U C77U] is ≤ 0.026. Turning to AUCUCGGUAUCCAAGUUGGUUUAAGGCGCAAGACUUUAAUUUAUCACUACGAAAUCUUGAACUCGGGCGUUCCACUCGCCCCCGGGAGAUUUUUUCCUCGAGCAA [C1A G10U G61A A62C G73C], the nonsense suppression is ≤ 0.026.

For AUAUCGGAAGCCAAGUUGGUUUAAGGCGCAAGACUUUAAUUUAUCACUACGAAAUCUUGAGAUCGGGCGUUCGACUCGCCCCCGGGAAAUUUUUUCCUCGAGCAA [C1A C3A U8A G88A], the nonsense suppression is ≤ 0.026. The figure for GUCUCGGUAGCCAAGUUGGUUUAAGGCGCAAGGCUUUAAUUUAUCACUACGAAACCUUGAGAUCGGGCGUGCGACUCCCCCCCGGGAGAUUUUUUCCUCGAGCAA [C1G A33G U55C U71G G78C] is ≤ 0.026; for AUCUCGGUAGCCAAGUUGGUUUCAGGCGCAAGACUUUAAUUUAUCACUACGAAAUCUUGAGAUCGGGCGUUCGACUAGCCCCCGGGAGAUUUUUUCCUCGAGCAA [C1A A23C C77A] it is ≤ 0.026. The figure for GUCUCGGUGGACAAGUUGGUAUAAGGCGCCAGACUUUAAUUUAUCACUACGAAAUCUUGAGAUCGGGCGUUCGACUCACCCCCGGGAGAUUUUUUCCUCGAGCAA [C1G A9G C11A U21A A30C G78A] is ≤ 0.026; for AUCUCGGUUGCCAAGUUGGUUUAAGGCGCAAGACUUUAAUUUAUCACUACGAAAUCUUGAGAUCGGGGGUUCGACACGCCACCGGGAGAUUUUUUCCUCGAGCAA [C1A A9U C68G U76A C81A] it is ≤ 0.026; for AUCUCGGUAGCCAAGUUGCUUUAAGGCGCAGGACUUUAAUUUAUCACUACGAAAUCUUGUGAUCGGGCGUAGGACUCGCCCCCUGGAGAUUUUUUCCUCGAGCAA [C1A G19C A31G A60U U71A C72G G84U] it is ≤ 0.026. In the case of AUCUCGGUAGCCAAGUUGGUUUAAGGCGCAAGACUUUAAUUUAUCACUACGAAAUCUUGAGAUCGGCCGUUAGACUCGCCCCCGGGAGAUUUUUUCCUCGAGCAA [C1A G67C C72A], the nonsense suppression is ≤ 0.026. The figure for AUCUCGGUAGUUAUGUUGGUUUAAGGCGCAAGACUUUAAUUUAUCACUACGAAAUCUUGAGUUCGGGCGUUCGACUCGCCCCCGGGAGAUUUUUUCCUCGAGCAA [C1A C11U C12U A14U A62U] is ≤ 0.026; for AUCUCGGUAGCCAAGUUGGUUUACGGCGCAAGACUUUAAUUUAUCACUACGAAAUCUUGCGAGCGGGCGUUGGACUGGCCCCCGGGAGAUUUUUUCCUCGAGCAA [C1A A24C A60C U63G C72G C77G] it is ≤ 0.026; for AUCUCGGUAGCCAAGUUGGUUUAAGGCGCAAGACUUUAAUUUAUCACUACGAAGUCUCGAGAUCGGGCGUCCGACUCGCCCCCGGGAGAUUUUUUCCUCGAGCAA [C1A A54G U58C U71C] it is ≤ 0.026. With AUCUCGGUAGCCAAGUUGGUUUAAGGCGCAAGACUUUAAUUUAUCACUACGAAAUGUUGAGUUCGGGCGUUCGACUCGCGCACGGGAGAUUUUUUCCUCGAGCAA [C1A C56G A62U C80G C82A], the nonsense suppression is ≤ 0.026.

Regarding AUCUCGGUAGCCAAGUUGGUUUAAGGCGCAAGACUUUAAUUUAUCACUACGAAAUCUUGAGAUCGGGCGUUCGACUCGCCCCCGUGAGAUUUUUUCCUCGAGCAA [C1A G85U], the nonsense suppression was determined as 0.03. The figure for AUCUGGGUAGCCAAGUUGGUUUAAGGCGCAAGACUUUAAUUUAUCACUACGAAAUCUUGAGAUCGGGCGUUCGACUCGCCCCCGGGAGAUUUUUUCCUCGAGCAA [C1A C5G] is ≤ 0.026. The figure for AUGUCGGUAGCCAAGUUGGUUUAAGGCGCAAGACUUUAAUUUAUCACUACGAAAUCUAGAGAUCGGGGGUUCGACUCGCCCCCGGGAGAUUUUUUCCUCGAGCAA [C1A C3G U58A C68G] is ≤ 0.026; for AUCUCGGUAGCCAAGAUGGUUUAAGGCGCAAGACUUUAAUUUAUCACUACGAAAUCUUGAGAUCGGGCGUUCGACUCGCCCCCGGGACAUUUUUUCCUCGAGCAA [C1A U16A G88C] it is ≤ 0.026; for AUCUCGGAAGCCAAGUUGGUUUAAGGCGCAAGACUUUAAUUUAUCACUACGAAACCUUGAGAUCGGGCGUUCGACUCGCCCCCGGGAGUUUUUUUCCUCGAGCAA [C1A U8A U55C A89U] it is ≤ 0.026.

Consider AUCUCGGUAGCCAAGUUGGUUUAAGGCGCAAGACUUUAAUUUAUCACUACGAAAUCUUGAGAUCGGGCGUUCGACUCGCCCCCGGCAGAUUUUUUCCUCGAGCAA [C1A G86C], for which the nonsense suppression is ≤ 0.026.
